Assay results: ChEMBL document CHEMBL1142097, “EthA, a common activator of thiocarbamide-containing drugs acting on different mycobacterial targets” (Antimicrob Agents Chemother, 2007)
The source made the active and inactive calls. The rule behind the calls is not given here.

Tests used:
[1] = tested on: Mycobacterium tuberculosis variant bovis; experiment: Inhibition of mycolic acid synthesis in Mycobacterium bovis BCG str. Pasteur 1173P2 overexpressing ethA gene; type: functional
Summary of the method: (§1)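 Mid-log cultures in Sauton medium exposed to graded drug concentrations (μg/ml) for 16 h at 37°C, then pulsed with 1 μCi/ml [2-14C]acetate for 8 h at 37°C. Cells PBS-washed, hydrolysed with 15% tetrabutylammonium hydroxide at 100°C overnight, methylated with CH3I in CH2Cl2; fatty and mycolic acid methyl esters resolved by TLC and autoradiographed.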

[2] = tested on: Mycobacterium tuberculosis variant bovis; experiment: Inhibition of oleic acid synthesis in Mycobacterium bovis BCG str. Pasteur 1173P2 overexpressing ethA gene; type: functional; summary of the method: as §1

CC(C)CCSc1ccc(NC(=S)Nc2ccc(SCCC(C)C)cc2)cc1
Activity [1]: Active | Activity [2]: Active
